Most compounds without a hit are left out; they make up all but 2.2% or so of the library.
EBV gp42 block = Epstein-Barr virus gp42 inhibitors, primary screen, biochemical, uHTS, fluorescence polarization; Glycoprotein 42 (Epstein-Barr virus (strain AG876)), Q1HVG2; inhibition, % (tested at 21.74 µM); 0.42% of 220,000 active; Fluorescence polarization binding assay, mP read-out; in the data active means inhibition above about 50%
IMP-1 inhibitor = IMP-1 metallo-beta-lactamase inhibitors, primary screen, biochemical, epi-absorbance readout, Pseudomonas aeruginosa enzyme; metallo-beta-lactamase IMP-1 (Pseudomonas aeruginosa); 0.45% of 290,000 active; purified IMP-1, nitrocefin hydrolysis, epi-absorbance fluorescence; inhibition, % at 5.6 µM;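 active means inhibition above the mean plus 3 SD of all compounds in the same screening run, cut at about 4.5% in these data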;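 further: 0% = IMP-1 with DMSO and 100% = DMSO wells lacking enzyme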
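System: purified IMP-1; amount: IMP-1 0.2 nM before substrate addition; compound: single dose, 5.6 µM; times: 25 °C, 15 min preincubation, 25 min reaction; signal: Epi-absorbance via hydrolysed-nitrocefin quenching of white-plate fluorescence, 480/530 nm, EDTA stop; benchmarks: DMSO with and without IMP-1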
VIM-2 inhibitor = VIM-2 metallo-beta-lactamase inhibitors, primary screen, biochemical, epi-absorbance readout, Pseudomonas aeruginosa enzyme. purified VIM-2, nitrocefin hydrolysis, epi-absorbance fluorescence. inhibition, % at 5.6 µM. 0.89% of 290,000 active. AID 1527, 2009;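 active means inhibition above the mean of all tested compounds plus 3 SD, cutoff set per screening run, cut at about 7.5% in these data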;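 further: red hydrolysis product quenches plate fluorescence so inhibitors raise well fluorescence; 0% = enzyme with DMSO and 100% = DMSO without enzyme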
MEX-5 binding = MEX-5 zinc finger RNA-binding disruptors – biochemical, C. elegans, fluorescence polarization, MLPCN library, primary screen | AID 1832, 2009 | MEX-5/FITC-TCR2 RNA binding; hits give low values | activity score (negative = inhibition of binding), % at 10 µM | 0.38% of 300,000 active;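 active means inhibition past about -25% in most replicates, and total fluorescence under double the plate's negative control median, limit read from the data; inconclusive means replicates evenly split on the limit, or fluorescence at least double controls; inactive means too little inhibition in most replicates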;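 further: 0% = DMSO and -100% = 5 µM competing unlabeled TCR2 RNA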
Bcl-xL primary = inhibitors of human Bcl-xL, primary screen, biochemical, fluorescence polarization, HTS; 0.7% of 320,000 active; GST-Bcl-xL / FITC-Bim BH3 peptide fluorescence polarization; Bcl-2-like protein 1 (Homo sapiens), Q07817; inhibition, % at 10.9 µM;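 active means inhibition above the mean of all tested compounds plus 3 SD, cutoff set per campaign, cut at about 30% in these data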;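 further: 0% = DMSO wells and 100% = unlabeled Bim-BH3 peptide competitor; inhibitors lower millipolarization by displacing the labeled peptide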
GLD-1 RNA inh = GLD-1/TGE RNA complex disruptors, primary screen, biochemical, fluorescence polarization. Female germline-specific tumor suppressor gld-1 (Caenorhabditis elegans), Q17339. purified GLD-1 + fluorescein TGE RNA. inhibition, % at 5.96 µM. 0.44% of 320,000 active;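 active means percent inhibition above a per-plate cutoff, the plate mean of test compounds plus 3 SD, cut at about 30% in these data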;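 further: 0% = DMSO wells with GLD-1 and probe and 100% = wells lacking GLD-1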
Target sequence (Q17339 whole entry, looked up): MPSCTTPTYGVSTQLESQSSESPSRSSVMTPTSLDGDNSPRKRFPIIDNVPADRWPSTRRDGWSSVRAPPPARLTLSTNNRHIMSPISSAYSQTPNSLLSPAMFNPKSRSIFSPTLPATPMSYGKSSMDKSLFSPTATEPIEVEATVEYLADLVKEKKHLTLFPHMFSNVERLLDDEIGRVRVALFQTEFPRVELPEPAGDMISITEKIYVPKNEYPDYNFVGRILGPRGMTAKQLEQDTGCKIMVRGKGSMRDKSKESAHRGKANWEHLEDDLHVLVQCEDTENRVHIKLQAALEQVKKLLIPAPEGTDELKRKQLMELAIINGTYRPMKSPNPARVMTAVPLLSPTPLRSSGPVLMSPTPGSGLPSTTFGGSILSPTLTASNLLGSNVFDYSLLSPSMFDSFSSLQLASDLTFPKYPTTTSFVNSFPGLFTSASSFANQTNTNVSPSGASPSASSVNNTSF
An asterisk follows results filed as active; ? = inconclusive; . = no result shown.

SMILES	EBV gp42 block	IMP-1 inhibitor	VIM-2 inhibitor	MEX-5 binding	Bcl-xL primary	GLD-1 RNA inh
C#CCOCCOCCOCCNc1nc(N2CCN(C(=O)[C@H](Cc3ccc(O)cc3)n3cc([C@@H](N)CC(C)C)nn3)CC2)nc(N2CCN(C(=O)[C@H](Cc3ccc(O)cc3)n3cc([C@@H](N)CC(C)C)nn3)CC2)n1	-14	13*	2	-1	5	5
O=C(O)c1ccc(N2C(=O)/C(=C/C=C/c3ccccc3)SC2=S)cc1	-9	-1	-2	-3	16	0
CCCCN(c1nc2ccccc2nc1Cl)S(=O)(=O)c1ccc(C)cc1	.	-1	-2	3	-1	1
CCOC(=O)c1cc2c(=O)n3cccc(C)c3nc2n(CCCOC)c1=NC(=O)c1cccnc1	9	-3	10*	-3	10	4
COc1ccc(OC)c2sc(N(CCN(C)C)C(=O)/C=C/c3cccs3)nc12	.	11*	5	-4	-3	4
Cc1oc2cc(O)ccc2c(=O)c1-c1ccccc1	-12	-2	0	-2	6	5
COc1ccc(-c2cc(C(F)(F)F)nc(-n3cncn3)n2)cc1	-4	-2	11*	-1	6	1
O=C(Nc1ccc(Nc2ccncc2)cc1)c1ccc(Nc2ccnc3ccc([N+](=O)[O-])cc23)cc1[N+](=O)[O-]	17	9.1*	2	-1	-3	-7
O=C(NC[C@@H]1CCCO1)c1cccc2c1C(=O)c1ccc(N3CCOCC3)cc1S2(=O)=O	.	.	.	.	.	3
O=C(Nc1cccc2c1CCCC2)c1ccccc1Br	.	-3	-2	2	-4	0
O=C(NC1CCCCC1)C1CCN(S(=O)(=O)c2cccs2)CC1	-12	4.8*	3	-1	2	0
CCc1ccc(-c2cc(C)no2)cc1S(=O)(=O)NC(C)Cc1ccco1 (stereo not drawn)	.	-2	-4	2	1	-1
CCc1cc(=O)oc2c(C)c(OC(C)C(=O)NC3CC(C)(C)NC(C)(C)C3)ccc12 (stereo not drawn)	.	2	8.1*	2	-4	-8
Nc1nonc1C(=O)NCCN=Cc1cc(Cc2ccccc2)cc(Br)c1O	-2	8.7*	-4	?	7	5
COc1ccccc1NS(=O)(=O)c1ccc(C)c(C(=O)NCCCN2CCCC2=O)c1	.	.	.	1	-1	2
O=C(O)/C=C\c1ccccc1Oc1cccc(Cl)c1	-17	-5	-2	0	32*	-2
CCCCC1=CC2=CC(=O)C(C)(OC(=O)CC)C(=O)C2=CO1 (stereo not drawn)	.	.	.	-23	18	37*
O=C1CCC/C(=N\NC(=O)COc2ccc(Cl)cc2)C1	7	-1	0	-3	6	64*
COC(=O)c1ccc2[nH]c([C@H](C)O)c([C@H](C)O)c2c1	.	4.7*	5	4	5	5
O=C(O)c1ccccc1COc1ccccc1Cl	-23	0	-1	-1	1	1
CNc1ccc(Br)cc(C(=O)/C=C/c2ccc(OC)cc2OC)c1=O	8	0	-2	2	-4	-3
N#C/C(=C\c1ccccc1)C(=O)Nc1ccccn1	.	-1	-2	3	-1	4
Cc1ccc(O)c(Nc2c3ccccc3nc3ccccc23)c1	.	-3	9.2*	-2	-1	-4
COc1ccc(CN2CCN(Cc3ccc(C(F)(F)F)cc3)CC2)cc1	.	-6	-3	2	3	8
Cn1nc(-c2ccc(N3CCCCC3)c(NC(=O)c3ccco3)c2)c2ccccc2c1=O	-2	-5	-3	1	1	-4
SMILES	EBV gp42 block	IMP-1 inhibitor	VIM-2 inhibitor	MEX-5 binding	Bcl-xL primary	GLD-1 RNA inh
N#CC1=C(S)N(c2ccccc2)C(c2ccc(-c3ccccc3Cl)o2)NC1=O (stereo not drawn)	-11	12*	2	1	-9	0
Cc1nn(CC(=O)Nc2cccc(Cl)c2)c(=O)c2cc(-c3ccccc3)nn12	.	-3	-5	3	2	7
CCCc1nn2c(N)c(/C=C3\C=Nc4ccccc43)c(=O)nc2s1	-12	-4	-2	-6	-1	-2
CC(=O)Nc1ccc(S(=O)(=O)N(C)CC(=O)N/N=C/c2ccc(C(=O)O)cc2)cc1	.	2	0	3	-5	-2
O=C(N/N=C/c1ccc(Cl)cc1Cl)c1ccc2nc[nH]c2c1	.	8.8*	-1	3	-5	6
COCCCNC(=O)CN1C(=O)c2ccccc2C1=O	-12	-2	-1	2	6	-4
COC(=O)C1=C(C)OC(N)=C(C#N)C1c1ccco1 (stereo not drawn)	-14	-2	-1	3	5	-3
C(=N\Nc1cc(N2CCCCC2)ncn1)/c1ccco1	.	-1	-1	1	1	6
CCOC(=O)c1ccc(CC(=O)c2ccc(O)c(O)c2O)o1	4	-2	1	-27*	.	.
CC1(C)C2CCC1(CS(=O)(=O)NCc1ccc(Cl)cc1Cl)C(=O)C2 (stereo not drawn)	.	-4	-3	-1	0	0
C[C@@]12C(=O)N(Cc3ccc(Cl)cc3)CC(=O)N1[C@H]1c3ccccc3OC[C@@H]1[C@@H]2c1ccccc1	.	.	.	.	4	-2
CC(C)(C)NC(=O)c1sccc1C(=O)O	100*	-3	-4	-4	5	-6
CC1(C(=O)OCC(=O)Nc2ccc(S(=O)(=O)N3CCOCC3)cc2)CC1(Cl)Cl (stereo not drawn)	.	.	.	.	.	3
COc1ccccc1NC(=O)CSCc1cc(=O)n2c(C)csc2n1	.	-1	-2	1	10	-2
Cc1ccc(NS(=O)(=O)c2c(C)[nH]c(C)c2C(=O)N2CCCCC2)c(Cl)c1	.	-1	-2	-4	-1	2
O=C(O)CC/C(=C\c1ccccc1[N+](=O)[O-])c1nc2ccccc2s1	-5	-2	8.8*	0	3	-3
CCN(CC)c1cc(C)c(C#N)c2nc3ccccc3n12	0	-4	-3	-3	3	1
Cc1ccc(S(=O)(=O)N(C)Cc2ccc(C(=O)NN=C3C4CC5CC(C4)CC3C5)cc2)cc1	-2	0	-2	1	0	2
Cc1cc(N/N=C/c2ccc(O)cc2)c2cccc(C)c2n1	.	-1	12*	2	0	-9
Cc1[nH][nH]c(=O)c1/C=N/N1CCOCC1	-12	-3	-2	-27*	-1	6

High-throughput results as filed in PubChem.
